Experimental data: ChEMBL document CHEMBL2169867, “Novel β-amino acid derivatives as inhibitors of cathepsin A” (J Med Chem, 2012)
Activity calls are given as the source filed them. The calls are words filed in the database; no cut-off is given here.

Tests used:
[1] = Permeability across human Caco2 cells; type: ADME, cell-based; settings: Caco-2, read-out: permeability
Rattus norvegicus [2] = experiment: Antihypertensive activity in Wistar rat assessed as increase in bradykinin level in urine at 30 mg/kg, po relative to vehicle-treated control; type: functional
In short: (§1)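 Male Wistar rats dosed po at 30 mg kg⁻¹ day⁻¹. Urine collected over 6 h before and after treatment. Bradykinin measured by commercial RIA; creatinine excretion also determined. Mean ± SEM, n = 9-10; paired t test.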

[3] = Cmax in Sprague-Dawley rat heart at 10 mg/kg, po; type: ADME, organism-based; set-up: dose 10 mg/kg, route oral
In short: (§2)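 Male Sprague-Dawley rats; single oral 10 mg/kg in glycofurol 75 (19%)/Cremophor RH40 (6%)/water (75%). Plasma and heart sampled at eight time points over 24 h, three animals per time point, nonserial design. Heart homogenized with water (2 g per 1 g tissue). Concentrations measured by LC-MS/MS with a structurally related internal standard; AUC(0-inf) taken from plasma concentration-time curves.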

[4] = AUC (0 to infinity) in Sprague-Dawley rat heart at 10 mg/kg, po; type: ADME, organism-based; set-up: time infinity, dose 10 mg/kg, route oral; in short: as §2
Neprilysin = Neprilysin (Homo sapiens, UniProt P08473); experiment: Inhibition of human recombinant NEP using Mca-RPPGFSAFK(Dnp)-OH as substrate incubated for 15 mins prior to substrate addition measured after 20 to 30 mins by fluorimetric analysis
In short: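 Recombinant human NEP and inhibitor preincubated 15 min at room temperature in reaction buffer, then substrate added. Fluorescence read after 20-30 min at room temperature. % inhibition and IC50 calculated against internal high and low controls.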

[5] = molecular target: T1, Lysosomal protective protein (Homo sapiens, UniProt P10619); experiment: Inhibition of human recombinant Myc-His10-tagged cathepsin A expressed in baculovirus infected Sf9 cells using BodipyFL labeled bradykinin as substrate incubated for 15 mins prior to substrate addition measured after 15 mins by fluorimetric analysis
T1 sequence (P10619 whole entry): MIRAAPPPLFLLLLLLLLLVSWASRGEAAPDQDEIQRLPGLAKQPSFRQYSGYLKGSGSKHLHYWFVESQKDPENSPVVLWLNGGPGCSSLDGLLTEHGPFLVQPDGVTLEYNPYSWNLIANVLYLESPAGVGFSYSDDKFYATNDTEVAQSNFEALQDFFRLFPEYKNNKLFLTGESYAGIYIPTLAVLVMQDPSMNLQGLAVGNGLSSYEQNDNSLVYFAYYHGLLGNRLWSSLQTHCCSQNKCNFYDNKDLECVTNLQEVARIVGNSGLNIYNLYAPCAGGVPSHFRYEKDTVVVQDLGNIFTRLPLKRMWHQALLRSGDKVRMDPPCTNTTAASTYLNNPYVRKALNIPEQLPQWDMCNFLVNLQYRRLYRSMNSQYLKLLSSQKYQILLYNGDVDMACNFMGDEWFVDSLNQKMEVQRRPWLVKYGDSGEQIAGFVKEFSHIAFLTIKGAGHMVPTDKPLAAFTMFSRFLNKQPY

Rattus norvegicus [6] = experiment: Effect on glomerular filtration rate in Wistar rat assessed as change in creatinine excretion at 30 mg/kg, po relative to vehicle-treated control; type: functional, organism-based; set-up: dose 30 mg/kg; in short: as §1
[7] = Cmax in Sprague-Dawley rat plasma at 10 mg/kg, po; type: ADME, organism-based; set-up: dose 10 mg/kg, route oral; in short: as §2
[8] = AUC (0 to infinity) in Sprague-Dawley rat plasma at 10 mg/kg, po; type: ADME, organism-based; set-up: time infinity, dose 10 mg/kg, route oral; in short: as §2
Rattus norvegicus [9] = experiment: Antihypertensive activity in Wistar rat assessed as bradykinin-dependent diuresis at 1 mg/kg, iv administered as bolus measured as urine flow rate (reference value: 11.6 uL/min); type: functional
Cytochrome P450 3A4 = Cytochrome P450 3A4 (Homo sapiens, UniProt P08684); experiment: (§3) Induction of CYP3A4 relative to control; type: ADME
Mus musculus [10] = experiment: Cardioprotective activity against angiotensin 2-induced cardiac hypertrophy in B6.129P2-ApoE/J mouse assessed as ejection fraction at 100 mg/kg, po administered QD after 4 weeks (reference value: 51.14 2.49 %); type: functional, Heart
Rattus norvegicus [11] = experiment: Antihypertensive activity in Wistar rat assessed as bradykinin-dependent diuresis at 10 mg/kg, iv administered as bolus measured as urine flow rate in presence of HOE140 (reference value: 11.6 uL/min); type: functional
In short: (§4)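 Anesthetized male Wistar rats prepared with urethane, carotid/jugular cannulae, continuous albumin-saline infusion and ureteral urine collection. Compound given as iv bolus at 10 mg/kg, alone or with HOE140 0.5 mg/kg iv. Urine volume measured over five successive 20 min periods; two-way ANOVA with Bonferroni post-tests, p < 0.05.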

Rattus norvegicus [12] = experiment: Cardioprotective activity against ventricular ischemia/reperfusion in Wistar rat assessed as duration of burst-pacing-induced atrial fibrillation at 30 mg/kg, po administered QD after 3 months (reference value: 25.00 18.09 s); type: functional, Cardiac atrium
Rattus norvegicus [13] = experiment: Antihypertensive activity in Wistar rat assessed as bradykinin-dependent diuresis at 10 mg/kg, iv administered as bolus measured as urine flow rate (reference value: 11.6 uL/min); type: functional; in short: as §4
Mus musculus [14] = experiment: Cardioprotective activity against angiotensin 2-induced cardiac hypertrophy in B6.129P2-ApoE/J mouse assessed as left ventricular relaxation time at 100 mg/kg, po administered QD after 4 weeks (reference value: 8.73 0.41 ms); type: functional, Heart left ventricle
Mus musculus [15] = experiment: Cardioprotective activity against angiotensin 2-induced cardiac hypertrophy in B6.129P2-ApoE/J mouse assessed as left ventricular end diastolic pressure at 100 mg/kg, po administered QD after 4 weeks (reference value: 15.49 1.95 mmHg); type: functional, Heart left ventricle
[16] = molecular target: Cathepsin A (Homo sapiens); experiment: Inhibition of cathepsin A
Mus musculus [17] = experiment: Cardioprotective activity against angiotensin 2-induced cardiac hypertrophy in B6.129P2-ApoE/J mouse assessed as left ventricular end systolic pressure at 100 mg/kg, po administered QD after 4 weeks (reference value: 139.36 9.79 mmHg); type: functional, Heart left ventricle
Mus musculus [18] = experiment: Cardioprotective activity against angiotensin 2-induced cardiac hypertrophy in B6.129P2-ApoE/J mouse assessed as mean arterial pressure at 100 mg/kg, po administered QD after 4 weeks (reference value: 99.03 6.82 mmHg); type: functional, Heart
Mus musculus [19] = experiment: Ratio of left ventricular wet weight to body weight in B6.129P2-ApoE/J mouse at 100 mg/kg, po administered QD after 4 weeks (reference value: 5.99 0.28 mg/g); type: functional
Mus musculus [20] = experiment: Toxicity in B6.129P2-ApoE/J mouse assessed as body weight at 100 mg/kg, po administered QD after 4 weeks (reference value: 30.48 0.52 g); type: organism-based; set-up: dose 100 mg/kg, route oral; settings: in vivo, 672 h
Mus musculus [21] = experiment: Cardioprotective activity against angiotensin 2-induced cardiac hypertrophy in B6.129P2-ApoE/J mouse assessed as heart rate at 100 mg/kg, po administered QD after 4 weeks (reference value: 403.23 7.98 bpm); type: functional
Mus musculus [22] = experiment: Cardioprotective activity against angiotensin 2-induced cardiac hypertrophy in B6.129P2-ApoE/J mouse assessed as left ventricular wet weight at 100 mg/kg, po administered QD after 4 weeks (reference value: 182.03 […]); type: functional, Heart left ventricle
CYP3A4 = CYP3A4 (Homo sapiens, UniProt P08684); experiment: as §3; type: ADME; settings: human
Mus musculus [23] = experiment: Cardioprotective activity against angiotensin 2-induced cardiac hypertrophy in B6.129P2-ApoE/J mouse assessed as left ventricular relaxation time at 100 mg/kg/day, po administered BID after 4 weeks (reference value: 8.73 0.41 ms); type: functional, Heart left ventricle
Mus musculus [24] = experiment: Cardioprotective activity against angiotensin 2-induced cardiac hypertrophy in B6.129P2-ApoE/J mouse assessed as heart rate at 100 mg/kg/day, po administered BID after 4 weeks (reference value: 403.23 7.98 bpm); type: functional
Mus musculus [25] = experiment: Cardioprotective activity against angiotensin 2-induced cardiac hypertrophy in B6.129P2-ApoE/J mouse assessed as left ventricular end diastolic pressure at 100 mg/kg/day, po administered BID after 4 weeks (reference value: 15.49 1.95 mmHg); type: functional, Heart left ventricle
Mus musculus [26] = experiment: Toxicity in B6.129P2-ApoE/J mouse assessed as body weight at 100 mg/kg/day, po administered BID after 4 weeks (reference value: 30.48 0.52 g); type: organism-based; set-up: route oral; settings: in vivo, 672 h
Mus musculus [27] = experiment: Cardioprotective activity against angiotensin 2-induced cardiac hypertrophy in B6.129P2-ApoE/J mouse assessed as ejection fraction at 100 mg/kg/day, po administered BID after 4 weeks (reference value: 51.14 2.49 %); type: functional, Heart
Mus musculus [28] = experiment: Ratio of left ventricular wet weight to body weight in B6.129P2-ApoE/J mouse at 100 mg/kg/day, po administered BID after 4 weeks (reference value: 5.99 0.28 mg/g); type: functional
Mus musculus [29] = experiment: Cardioprotective activity against angiotensin 2-induced cardiac hypertrophy in B6.129P2-ApoE/J mouse assessed as mean arterial pressure at 100 mg/kg/day, po administered BID after 4 weeks (reference value: 99.03 6.82 mmHg); type: functional, Heart
Mus musculus [30] = experiment: Cardioprotective activity against angiotensin 2-induced cardiac hypertrophy in B6.129P2-ApoE/J mouse assessed as left ventricular end systolic pressure at 100 mg/kg/day, po administered BID after 4 weeks (reference value: 139.36 9.79 mmHg); type: functional, Heart left ventricle
Mus musculus [31] = experiment: Cardioprotective activity against angiotensin 2-induced cardiac hypertrophy in B6.129P2-ApoE/J mouse assessed as left ventricular wet weight at 100 mg/kg/day, po administered BID after 4 weeks (reference value: 182.03 […]); type: functional, Heart left ventricle
[32] = molecular target: Voltage-gated inwardly rectifying potassium channel KCNH2 (Homo sapiens, UniProt Q12809); experiment: Inhibition of human ERG
Salmonella typhimurium = experiment: Genotoxicity against Salmonella typhimurium by AMES test; type: toxicity, organism-based; settings: salmonella enterica subsp. enterica serovar typhimurium
[33] = Oral bioavailability in Sprague-Dawley rat at 10 mg/kg; type: ADME, organism-based; settings: in vivo
[34] = Genotoxicity in micronucleus
[35] = Drug metabolism in rat liver microsomes; type: ADME, Microsome; settings: read-out: Drug metabolism
[36] = Solubility of the compound; type: physicochemical
[37] = Drug metabolism in human liver microsomes; type: ADME, Microsome; settings: read-out: Drug metabolism
[38] = Lipophilicity, log D of the compound; type: physicochemical; settings: octanol/water

Sequence of Neprilysin (P08473 whole entry): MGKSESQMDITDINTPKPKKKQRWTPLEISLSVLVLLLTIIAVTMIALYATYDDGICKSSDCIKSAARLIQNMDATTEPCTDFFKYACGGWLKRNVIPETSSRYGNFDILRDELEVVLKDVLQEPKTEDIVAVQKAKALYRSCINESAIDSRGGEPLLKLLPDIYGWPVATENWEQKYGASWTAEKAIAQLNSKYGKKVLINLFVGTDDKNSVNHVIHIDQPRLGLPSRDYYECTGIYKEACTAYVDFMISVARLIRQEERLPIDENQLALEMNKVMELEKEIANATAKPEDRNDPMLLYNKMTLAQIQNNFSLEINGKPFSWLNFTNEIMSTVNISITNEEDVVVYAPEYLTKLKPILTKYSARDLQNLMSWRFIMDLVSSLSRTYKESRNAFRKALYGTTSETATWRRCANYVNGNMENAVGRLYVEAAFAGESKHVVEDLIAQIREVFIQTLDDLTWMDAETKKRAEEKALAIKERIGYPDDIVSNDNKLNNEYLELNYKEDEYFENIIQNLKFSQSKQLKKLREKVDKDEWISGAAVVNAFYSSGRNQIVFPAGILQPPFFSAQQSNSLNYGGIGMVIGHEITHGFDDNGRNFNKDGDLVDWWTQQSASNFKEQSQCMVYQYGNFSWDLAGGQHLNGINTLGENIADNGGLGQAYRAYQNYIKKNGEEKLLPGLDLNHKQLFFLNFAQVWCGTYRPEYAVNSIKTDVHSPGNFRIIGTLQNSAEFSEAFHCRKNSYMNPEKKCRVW
Sequence of Cytochrome P450 3A4 (P08684 whole entry): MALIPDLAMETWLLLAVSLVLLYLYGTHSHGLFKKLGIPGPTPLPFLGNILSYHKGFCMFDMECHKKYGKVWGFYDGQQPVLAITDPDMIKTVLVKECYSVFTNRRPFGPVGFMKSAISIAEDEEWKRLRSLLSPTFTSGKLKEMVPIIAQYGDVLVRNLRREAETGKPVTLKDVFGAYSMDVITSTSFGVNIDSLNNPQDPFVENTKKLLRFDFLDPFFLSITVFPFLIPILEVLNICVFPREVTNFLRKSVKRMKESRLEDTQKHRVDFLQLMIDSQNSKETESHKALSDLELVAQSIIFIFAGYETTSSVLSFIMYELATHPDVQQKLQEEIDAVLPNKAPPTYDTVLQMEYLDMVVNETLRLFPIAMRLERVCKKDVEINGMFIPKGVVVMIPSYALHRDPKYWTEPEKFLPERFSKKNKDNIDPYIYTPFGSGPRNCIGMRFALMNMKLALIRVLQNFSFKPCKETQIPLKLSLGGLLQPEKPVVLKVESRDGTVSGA
Sequence of CYP3A4 (P08684 whole entry): as above
Sequence of Voltage-gated inwardly rectifying potassium channel KCNH2 (Q12809 whole entry): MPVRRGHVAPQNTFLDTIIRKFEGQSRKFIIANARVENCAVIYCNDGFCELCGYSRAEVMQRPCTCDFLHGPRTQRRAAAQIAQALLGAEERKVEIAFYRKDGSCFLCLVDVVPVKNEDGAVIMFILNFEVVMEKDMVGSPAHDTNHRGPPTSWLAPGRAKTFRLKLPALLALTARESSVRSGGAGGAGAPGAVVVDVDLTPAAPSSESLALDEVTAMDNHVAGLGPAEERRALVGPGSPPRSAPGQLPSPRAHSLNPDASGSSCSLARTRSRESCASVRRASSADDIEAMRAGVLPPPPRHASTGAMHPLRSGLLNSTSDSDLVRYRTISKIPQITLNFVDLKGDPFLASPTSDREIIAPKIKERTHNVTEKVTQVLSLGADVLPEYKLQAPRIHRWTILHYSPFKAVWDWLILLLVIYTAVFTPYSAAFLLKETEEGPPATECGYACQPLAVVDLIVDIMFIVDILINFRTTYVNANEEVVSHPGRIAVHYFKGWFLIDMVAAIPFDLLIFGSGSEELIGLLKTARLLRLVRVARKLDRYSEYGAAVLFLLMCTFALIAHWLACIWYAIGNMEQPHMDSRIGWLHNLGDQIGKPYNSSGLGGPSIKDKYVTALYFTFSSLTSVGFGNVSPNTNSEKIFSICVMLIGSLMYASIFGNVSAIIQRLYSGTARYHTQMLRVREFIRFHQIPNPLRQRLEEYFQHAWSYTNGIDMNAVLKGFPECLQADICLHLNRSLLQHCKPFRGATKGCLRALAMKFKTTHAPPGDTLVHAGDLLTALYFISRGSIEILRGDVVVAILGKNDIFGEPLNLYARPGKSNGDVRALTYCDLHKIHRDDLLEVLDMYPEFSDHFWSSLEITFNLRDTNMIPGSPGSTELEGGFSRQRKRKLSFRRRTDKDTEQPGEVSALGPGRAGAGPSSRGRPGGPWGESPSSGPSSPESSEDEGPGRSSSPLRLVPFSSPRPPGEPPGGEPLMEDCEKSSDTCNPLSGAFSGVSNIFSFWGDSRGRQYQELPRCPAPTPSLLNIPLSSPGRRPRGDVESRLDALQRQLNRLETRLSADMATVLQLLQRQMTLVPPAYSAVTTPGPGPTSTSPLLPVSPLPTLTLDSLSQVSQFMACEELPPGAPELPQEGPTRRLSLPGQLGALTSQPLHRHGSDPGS

Compound	Papp [1] [×10⁻⁶ cm/s]	fold change (FC) (Rattus norvegicus [2])	Cmax [3] [ng/mL]	AUC(0-inf) [4] [ng·h/mL]	IC50 (Neprilysin) [nM]	inhibition (Neprilysin)	IC50 [5] [nM]	Activity (Rattus norvegicus [6])	Cmax [7] [ng/mL]	AUC(0-inf) [8] [ng·h/mL]	Activity (Rattus norvegicus [9]) [µL/min]	Activity (Cytochrome P450 3A4)	Emax (CYP3A4) [%]	other results
CC(C)(C)[C@@H](O)COc1cc(C(=O)N[C@@H](CC(=O)O)c2ccc(Cl)cc2Cl)nn1-c1ccccc1F	> 2	2	872	2600	> 1000	inactive	50	inactive	2670	9300	36.5	Not Active		
COc1cc(C(=O)N[C@@H](CC(=O)O)c2ccccc2C)nn1-c1ccccc1F		2	3720	16000	1900		26	inactive	22200	130000	14.3		9	Activity (Mus musculus [10]): 57.89%; Activity (Rattus norvegicus [11]): 15.3 µL/min; Time (Rattus norvegicus [12]): 0.69 s; Activity (Rattus norvegicus [13]): 18.3 µL/min; Time (Mus musculus [14]): 7.05 ms; Activity (Mus musculus [15]): 8.32 mmHg; IC50 [16]: 26 nM; Activity (Mus musculus [17]): 129.95 mmHg; Activity (Mus musculus [18]): 95.88 mmHg; Ratio (Mus musculus [19]): 4.84 mg/g; Activity (Mus musculus [20]): 29.63 g; Activity (Mus musculus [21]): 407.11 bpm; Activity (Mus musculus [22]): 142.69 mg
CC(=O)S[C@@H]1CC2=CC(=O)CC[C@]2(C)[C@H]2CC[C@@]3(C)[C@@H](CC[C@@]34CCC(=O)O4)[C@H]12 [SPIRONOLACTONE]														Time (Mus musculus [23]): 7.52 ms; Activity (Mus musculus [24]): 410.78 bpm; Activity (Mus musculus [25]): 14.93 mmHg; Activity (Mus musculus [26]): 28.84 g; Activity (Mus musculus [27]): 58.59%; Ratio (Mus musculus [28]): 5.07 mg/g; Activity (Mus musculus [29]): 103.99 mmHg; Activity (Mus musculus [30]): 137.39 mmHg; Activity (Mus musculus [31]): 145.96 mg
Cc1ccccc1[C@H](CC(=O)O)NC(=O)c1cc(=O)n(-c2ccccc2F)[nH]1						Active							0	IC50 [32]: > 10000 nM; Activity (Salmonella typhimurium): Non-toxic; bioavailability [33]: < 5%; Activity [34]: Non-toxic; metabolised [35]: 10%; solubility [36]: > 180 µg/mL; metabolised [37]: 10%; logD [38]: -0.16
Cc1ccccc1[C@H](CC(=O)O)NC(=O)c1cc(OC[C@H](O)C(C)(C)C)n(-c2ccccc2F)n1	> 2	2	426	1600	> 1000	inactive		inactive	1360	5300	27.7	Not Active		
